Assay results from different studies.
Sample: plasma

`CCCCCCCCCC(=O)N[C@@H](Cc1c[nH]c2ccccc12)C(=O)N[C@H](CC(N)=O)C(=O)N[C@@H](CC(=O)O)C(=O)N[C@@H]1C(=O)NCC(=O)N[C@@H](CCCN)C(=O)N[C@@H](CC(=O)O)C(=O)N[C@H](C)C(=O)N[C@@H](CC(=O)O)C(=O)NCC(=O)N[C@H](CO)C(=O)N[C@@H]([C@H](C)CC(=O)O)C(=O)N[C@@H](CC(=O)c2ccccc2N)C(=O)O[C@@H]1C` gave a Cmax of 205000 ng/mL (male Wistar rat; subcutaneous; 125 mg/kg; single dose).
The Cmax of `COc1cc(-c2cc(C(C)=O)n3ccccc23)c(OC)cc1Cn1ccnc1` is reported as 876 ng/mL (male Sprague-Dawley rat; oral; 5 mg/kg).
`Cc1cc2c(C(N)=O)cccc2n1-c1nc2c(c(NCc3ccccc3)n1)CCCN2` gave a Cmax of 802 ng/mL (male Sprague-Dawley rat; intravenous; 1 mg/kg; single dose).
`CCCCC(=O)Nc1ccc(-c2ccc3ncn(CCC)c(=O)c3c2)cn1` gave a Cmax of 3090 ng/mL (male rat; intravenous; 2.5 mg/kg).
`COc1cc(C2C3=C(COC3=O)N(CCO)c3cc4c(cc32)CCC4)cc(OC)c1OC` (stereo not shown) gave a Cmax of 915 ng/mL (female Sprague-Dawley rat; intraperitoneal; 50 mg/kg).
With `[2H]C([2H])([2H])NC(=O)c1cc(Oc2ccc(NC(=O)Nc3ccc(Cl)c(C(F)(F)F)c3)cc2)ccn1` the Cmax was 7420 ng/mL (rat; oral; 40 mg/kg; single dose).
`CC[C@H](C)[C@H](NC(=O)[C@@H]1CCCN1C(=O)CNC(=O)[C@H](Cc1ccccc1)NC(=O)[C@H](CC(N)=O)NC(=O)[C@H](CC(N)=O)NC(=O)[C@H](CO)NC(=O)[C@H](CO)NC(=O)[C@H](Cc1c[nH]cn1)NC(=O)[C@H](CCCNC(=N)N)NC(=O)[C@H](CC(C)C)NC(=O)[C@H](Cc1ccccc1)NC(=O)[C@H](CCC(=O)O)NC(=O)[C@H](C)NC(=O)[C@H](CC(C)C)NC(=O)[C@H](CCCNC(=N)N)NC(=O)[C@H](CCC(N)=O)NC(=O)[C@@H](NC(=O)[C@H](C)NC(=O)[C@@H]1CSSC[C@H](NC(=O)[C@H](CCCCN)NC(=O)CC[C@H](NC(=O)CCCCCCCCCCCCCCCCCCC(=O)O)C(=O)O)C(=O)N[C@@H](CC(N)=O)C(=O)N[C@@H]([C@@H](C)O)C(=O)N[C@@H](C)C(=O)N[C@@H]([C@@H](C)O)C(=O)N1)[C@@H](C)O)C(=O)N[C@@H](CC(C)C)C(=O)N1CCC[C@H]1C(=O)N1CCC[C@H]1C(=O)N[C@H](C(=O)N[C@@H](CC(N)=O)C(=O)N[C@H](C(=O)NCC(=O)N[C@@H](CO)C(=O)N[C@@H](CC(N)=O)C(=O)N[C@H](C(=O)N1CCC[C@H]1C(N)=O)[C@@H](C)O)C(C)C)[C@@H](C)O` gave a Cmax of 98.8 nM (male Sprague-Dawley rat; subcutaneous; 30 nmol/kg; single dose).
`O=C1CCC(N2Cc3cc(C4CCN(Cc5ccccc5)CC4)ccc3C2=O)C(=O)N1` (stereo not shown) gave a Cmax of 72.7 ng/mL (male Sprague-Dawley rat; oral; 3 mg/kg).
The Cmax of `C[C@@]12C[C@@]3(O)O[C@@H](O1)[C@]1(COC(=O)c4ccccc4)[C@H]3C[C@@]12O[C@@H]1O[C@H](CO)[C@@H](O)[C@H](O)[C@H]1O` is reported as 1.13 ng/mL (male Sprague-Dawley rat; oral; 80 mg/kg).
`C[C@H]1Oc2cc(cnc2N)-c2c(nn(C)c2C#N)CN(C)C(=O)c2ccc(F)cc21` gave a Cmax of 2250 ng/mL (Sprague-Dawley rat; intravenous; 1 mg/kg; single dose).
With `C[C@H]1[C@@H](O)O[C@@H]2O[C@@]3(C)CC[C@H]4[C@H](C)CC[C@@H]1[C@@]24OO3` the Cmax was 169 ng/mL (male Sprague-Dawley rat; oral; 10 mg/kg).
With `COc1ccc(N(Cc2csc(-c3ccccc3)n2)C(=O)CCCCCC(=O)NO)cc1` the Cmax was 150 ng/mL (female Sprague-Dawley rat; intravenous; 5 mg/kg).
For `CONC(=O)c1cccc2c1cc(C)n2-c1nc2c(c(NCc3ccccc3)n1)CCCN2`, the Cmax was 28.2 ng/mL (male Sprague-Dawley rat; intravenous; 1 mg/kg; single dose).
`C=CC(=O)N1CCC([C@@H]2CCNc3c(C(N)=O)c(-c4ccc(Oc5ccccc5)cc4)nn32)CC1` gave a Cmax of 426 ng/mL (Sprague-Dawley rat; oral; 16 mg/kg).
The Cmax of `CCCc1nc2c(C)cc(-c3nc4ccccc4n3C)cc2n1Cc1ccc(-c2ccccc2C(=O)O)cc1` is reported as 136 ng/mL (male Sprague-Dawley rat; oral; 8 mg/kg; single dose).
`COc1nc(-c2cccc(-c3ccccc3)c2C)ccc1CNCCNC(=O)CCCCCCCCCCC(=O)N1CCN(CCNC(=O)c2cc3c(=O)n4cccc(C)c4nc3n(CCc3cccs3)c2=N)CC1` gave a Cmax of 20.2 ng/mL (male Sprague-Dawley rat; oral; 40 mg/kg).
